# Measurements reported in ChEMBL document CHEMBL1145801, “Inhibition of Cdc25 phosphatases by indolyldihydroxyquinones” (J Med Chem, 2003).
# Key:
# [1] = target: T1, M-phase inducer phosphatase 2 (Homo sapiens, UniProt P30305); test: Inhibitory constant of compound against Cell division cycle 25B was determined
# [2] = target: T2, M-phase inducer phosphatase 1 (Homo sapiens, UniProt P30304); test: Eight point inhibitory concentration against Cell division cycle 25A was determined
# T2 sequence (P30304 whole entry): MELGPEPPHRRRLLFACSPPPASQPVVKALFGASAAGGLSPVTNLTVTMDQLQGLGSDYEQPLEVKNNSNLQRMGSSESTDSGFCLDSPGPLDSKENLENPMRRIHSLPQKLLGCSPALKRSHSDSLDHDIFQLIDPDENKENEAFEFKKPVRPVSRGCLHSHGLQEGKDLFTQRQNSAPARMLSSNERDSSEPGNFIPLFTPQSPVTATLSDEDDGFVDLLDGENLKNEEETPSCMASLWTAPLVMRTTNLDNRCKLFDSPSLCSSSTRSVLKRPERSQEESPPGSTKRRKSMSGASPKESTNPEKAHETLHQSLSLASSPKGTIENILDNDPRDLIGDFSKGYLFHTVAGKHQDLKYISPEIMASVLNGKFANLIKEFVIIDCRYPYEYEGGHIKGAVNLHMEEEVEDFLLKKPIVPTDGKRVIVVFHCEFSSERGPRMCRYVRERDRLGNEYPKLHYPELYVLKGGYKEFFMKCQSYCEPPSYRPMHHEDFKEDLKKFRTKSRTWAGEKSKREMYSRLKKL
# Method in brief: (§1)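 Phosphatase activity measured with 3-O-methylfluorescein phosphate at 50 μM (~5 × Km), product formation followed at 477 nm by UV-vis under initial velocity conditions (2–5% turnover) in time-dependent assays. Eight inhibitor concentrations were used, and IC50 was obtained by fitting to a dose–response equation.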
# [3] = target: T3, M-phase inducer phosphatase 2 (Homo sapiens, UniProt P30305); test: Eight point inhibitory concentration against Cell division cycle 25B was determined
# T3 sequence (P30305 whole entry): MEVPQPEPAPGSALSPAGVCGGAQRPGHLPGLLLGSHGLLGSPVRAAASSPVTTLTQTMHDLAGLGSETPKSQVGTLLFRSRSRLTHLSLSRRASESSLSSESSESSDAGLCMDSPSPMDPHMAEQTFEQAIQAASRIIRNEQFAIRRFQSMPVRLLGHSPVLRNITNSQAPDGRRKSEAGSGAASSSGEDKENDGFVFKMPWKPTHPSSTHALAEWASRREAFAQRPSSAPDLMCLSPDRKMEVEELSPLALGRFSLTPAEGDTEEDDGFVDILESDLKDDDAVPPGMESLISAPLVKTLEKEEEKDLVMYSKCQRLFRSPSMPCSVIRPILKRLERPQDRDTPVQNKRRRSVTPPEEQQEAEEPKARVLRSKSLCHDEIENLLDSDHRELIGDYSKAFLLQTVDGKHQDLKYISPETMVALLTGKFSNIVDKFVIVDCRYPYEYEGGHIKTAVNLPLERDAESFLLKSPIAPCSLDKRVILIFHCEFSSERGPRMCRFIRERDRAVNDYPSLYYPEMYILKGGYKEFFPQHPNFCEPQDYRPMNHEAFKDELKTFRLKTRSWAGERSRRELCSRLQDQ
# Method in brief: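 Cdc25B activity read by UV-vis at 477 nm as product formed from 3-O-methylfluorescein phosphate (mFP) at 50 μM (~5 × Km), time-dependent, initial-velocity conditions (2–5% turnover); eight inhibitor concentrations, IC50 fitted to eq 1. Each reaction compared with a simultaneous no-inhibitor control; selected compounds run in duplicate.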
# [4] = target: T4, M-phase inducer phosphatase 3 (Homo sapiens) (UniProt P30307); test: Percent inhibition of cell division cycle 25 degree C at 50 uM
# T4 sequence (whole entry): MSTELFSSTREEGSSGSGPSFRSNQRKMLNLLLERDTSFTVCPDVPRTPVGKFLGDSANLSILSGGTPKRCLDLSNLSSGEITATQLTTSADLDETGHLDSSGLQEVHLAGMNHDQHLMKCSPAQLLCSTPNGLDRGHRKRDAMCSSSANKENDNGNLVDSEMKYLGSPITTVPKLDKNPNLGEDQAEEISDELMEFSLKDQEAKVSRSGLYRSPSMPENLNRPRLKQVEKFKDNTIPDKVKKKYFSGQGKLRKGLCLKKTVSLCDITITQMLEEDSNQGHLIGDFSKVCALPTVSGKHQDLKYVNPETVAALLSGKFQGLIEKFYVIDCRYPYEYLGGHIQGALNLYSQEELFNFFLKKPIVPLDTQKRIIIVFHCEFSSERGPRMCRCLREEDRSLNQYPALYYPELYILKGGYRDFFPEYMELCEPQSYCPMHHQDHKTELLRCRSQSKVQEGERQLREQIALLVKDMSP
# Method in brief: (§2)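 Single-point screen at 50 μM inhibitor against Cdc25A, Cdc25B or Cdc25C with 50 μM 3-O-methylfluorescein phosphate, product followed at 477 nm in time-dependent assays. Activity was compared with a simultaneous no-inhibitor control, and selected compounds were run in duplicate (average error ±7%).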
# [5] = target: T5, M-phase inducer phosphatase 2 (Homo sapiens) (UniProt P30305); test: Percent inhibition of cell division cycle 25B at 50 uM
# T5 sequence (whole entry): T3 sequence (P30305 whole entry)
# Method in brief: as §2
# [6] = target: T6, M-phase inducer phosphatase 3 (Homo sapiens, UniProt P30307); test: Eight point inhibitory concentration against Cell division cycle 25 degree C was determined
# T6 sequence (P30307 whole entry): T4 sequence (whole entry)
# Method in brief: as §1
# [7] = target: T7, M-phase inducer phosphatase 1 (Homo sapiens) (UniProt P30304); test: Percent inhibition of cell division cycle 25A at 50 uM
# T7 sequence (whole entry): T2 sequence (P30304 whole entry)
# Method in brief: as §2
# [8] = target: T4, M-phase inducer phosphatase 3 (Homo sapiens); test: Percent inhibition against Cdc25C phosphatase at 50 uM of compound
# Method in brief: as §2
# [9] = target: T3, M-phase inducer phosphatase 2; test: Inhibitory constant of compound against Cell division cycle 25B was determined using mFP as a substrate
# [10] = target: T3, M-phase inducer phosphatase 2; test: Inhibitory concentration of compound against Cell division cycle 25B was determined using CDK2-p-TpY/Cyclin A as a substrate
# Method in brief: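 Cdc25B dephosphorylation of 300 nM Cdk2-pTpY/CycA protein substrate was run in time-dependent assays at eight inhibitor concentrations to give IC50. Reactions were quenched with TCA, and bovine serum albumin carrier (1 mg/mL) was added only after the quench so that it was absent during inhibitor exposure.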
# [11] = target: M-phase inducer phosphatase 2 (Homo sapiens, UniProt P30305, R496L); test: Inhibitory concentration of compound against mutant R482L of Cdc25B phosphatase was determined
# Method in brief: (§3)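 Cdc25B catalytic domain constructs (wild-type, site-directed point mutants, truncated); activity with 3-O-methylfluorescein phosphate at 50 μM (~5 × Km), product read at 477 nm by UV-vis under initial velocity (2–5% turnover); eight inhibitor concentrations, IC50 fitted; values are mean of two determinations.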
# [12] = target: M-phase inducer phosphatase 2 (Homo sapiens, UniProt P30305, F489A); test: Inhibitory concentration of compound against mutant F475A of Cdc25B phosphatase was determined
# Method in brief: as §3
# [13] = target: T1, M-phase inducer phosphatase 2; test: Inhibitory concentration of compound against truncated mutant of Cdc25B phosphatase was determined
# Method in brief: as §3
# [14] = target: T1, M-phase inducer phosphatase 2; test: Inhibitory concentration of compound against mutant WT of Cdc25B phosphatase was determined
# Method in brief: as §3
# [15] = target: T3, M-phase inducer phosphatase 2; test: Inhibitory concentration of compound against Cdc25B phosphatase was determined using CDK2-p-TpY/Cyclin A as a substrate
# Method in brief: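 Cdc25B IC50 with Cdk2-pTpY/CycA protein substrate at 300 nM; eight inhibitor concentrations; time-dependent assays; 1 mg/mL BSA carrier added only after TCA quench, not during reaction.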
# [16] = target: T3, M-phase inducer phosphatase 2; test: Inhibitory constant of compound against Cdc25B phosphatase was determined using mFP as a substrate
# [17] = target: M-phase inducer phosphatase 2 (Homo sapiens, UniProt P30305, E488Q); test: Inhibitory concentration of compound against mutant E474Q of Cdc25B phosphatase was determined
# Method in brief: as §3
# Sequence of M-phase inducer phosphatase 2 (Homo sapiens, UniProt P30305, E488Q) (P30305 whole entry E488Q): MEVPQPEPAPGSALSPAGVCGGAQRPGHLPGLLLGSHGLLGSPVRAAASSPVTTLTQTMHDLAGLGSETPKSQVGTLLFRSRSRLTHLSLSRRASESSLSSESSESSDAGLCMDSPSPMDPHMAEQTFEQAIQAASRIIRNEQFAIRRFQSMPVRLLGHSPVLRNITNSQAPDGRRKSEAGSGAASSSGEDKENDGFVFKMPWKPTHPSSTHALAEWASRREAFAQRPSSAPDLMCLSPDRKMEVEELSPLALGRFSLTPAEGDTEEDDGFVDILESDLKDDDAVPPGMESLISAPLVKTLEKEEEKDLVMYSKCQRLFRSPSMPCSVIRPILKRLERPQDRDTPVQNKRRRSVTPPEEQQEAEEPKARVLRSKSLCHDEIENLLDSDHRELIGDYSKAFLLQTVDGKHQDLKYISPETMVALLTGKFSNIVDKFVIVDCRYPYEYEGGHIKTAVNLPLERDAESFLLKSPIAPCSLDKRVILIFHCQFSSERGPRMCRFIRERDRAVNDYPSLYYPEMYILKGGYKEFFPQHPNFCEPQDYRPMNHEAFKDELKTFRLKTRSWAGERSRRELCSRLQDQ
# Sequence of M-phase inducer phosphatase 2 (Homo sapiens, UniProt P30305, R496L) (P30305 whole entry R496L, the tested form may be a part): as the sequence (P30305 whole entry E488Q) above, with Q488E, R496L counted along it
# Sequence of M-phase inducer phosphatase 2 (Homo sapiens, UniProt P30305, F489A) (P30305 whole entry F489A): as the sequence (P30305 whole entry E488Q) above, with Q488E, F489A counted along it
SMILES,IC50 [2] [µM],IC50 [3] [µM],inhibition [4] [%],inhibition [5] [%],IC50 [6] [µM],inhibition [7] [%],other results
CC(C)=CCC/C(C)=C/CC/C(C)=C/Cc1cccc2c(C3=C(O)C(O)=CC(=O)C3=O)c[nH]c12,2.4,2.4,85,89,3.5,96,Ki [1]: 640 nM
CC(C)(C)c1cccc2c(C3=C(O)C(O)=CC(=O)C3=O)c[nH]c12,7.2,7.2,37,33,> 50,93,
O=C1C=C(O)C(=O)C(c2c[nH]c3c(Cc4ccccc4)cccc23)=C1O,2.3,2.3,98,97,15,100,
O=C1/C(=N/CCc2cc(Br)c(O)c(Br)c2)C=C(O)c2cccnc21,15,35,,,35,,
Cc1ccc2[nH]cc(C3=C(O)C(O)=CC(=O)C3=O)c2c1,8.1,,,61,,100,inhibition [8]: 55%
Cc1ccccc1Cc1cccc2c(C3=C(O)C(O)=CC(=O)C3=O)c[nH]c12,1,1,94,97,3.5,100,
O=C1C=C(O)C(=O)C(c2c[nH]c3c(-c4ccccc4)cccc23)=C1O,2.5,2.5,91,92,27,99,
O=C1C=C(O)C(=O)C(c2c[nH]c3c2ccc2ccccc23)=C1O,2.5,24,75,79,15,99,
CC(C)=CCc1c(Cl)ccc2c(C3=C(O)C(O)=CC(=O)C3=O)c[nH]c12,4,7.2,,,11,,
O=C1C=C(O)C(=O)C(c2c[nH]c3cccc(Cl)c23)=C1O,28,> 50,0,21,> 50,22,
CC(C)=CCc1c(Cl)cc(Cl)c2c(C3=C(O)C(O)=CC(=O)C3=O)c[nH]c12,5,2.3,,,8.8,,Ki [9]: 430 nM; IC50 [10]: 8.6 µM
O=C1C=C(O)C(=O)C(c2c[nH]c3cc(Cl)ccc23)=C1O,4.2,14,81,92,40,100,
O=C1C=C(O)C(=O)C(c2c[nH]c3c(OCc4ccccc4)cccc23)=C1O,4.2,4.2,85,97,6.9,98,
O=C1C=C(O)C(=O)C(c2c[nH]c3ccccc23)=C1O,25,18,69,75,30,33,IC50 [11]: 73 µM; IC50 [12]: 76 µM; IC50 [13]: 34 µM; IC50 [14]: 18 µM; IC50 [15]: > 50 µM; Ki [16]: 13 µM; IC50 [17]: 200 µM
CCCc1cccc2c(C3=C(O)C(O)=CC(=O)C3=O)c[nH]c12,4.2,59,79,23,> 50,72,
O=C1C=C(O)C(=O)C(c2c(C3CC3)[nH]c3ccccc23)=C1O,35,> 50,0,32,> 50,22,
